Experimental findings from ChEMBL document CHEMBL1132450, “New natural sesquiterpenes as modulators of daunomycin resistance in a multidrug-resistant Leishmania tropica line” (1999) are described below.

In assay [1] the test system is Leishmania tropica. Description: The compound was tested for growth inhibition against Wild type parasites, at a concentration of 15 uM. Type of assay: functional. The method, boiled down:
(§1)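 Wild-type L. tropica LRC clone, obtained by agar plating. Cultured at 28 °C in modified RPMI 1640 with 20% heat-inactivated fetal bovine serum. Growth sensitivity to the sesquiterpene was assessed.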

Assay [2] has as its system Leishmania tropica. The assay is described as follows: The compound was tested for growth inhibition against Wild type parasites, at a concentration of 30 uM. Type of assay: functional. In short, it runs like this:
as §1

Assay [3] can be described thus: The compound was tested for binding activity against nucleotide-binding domain 2, with quenching at 50 uM. The method, boiled down: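 Recombinant Leishmania Pgp-like transporter NBD2, expressed in E. coli M15 [pREP4] and affinity-purified, at 0.2–0.5 µM final in pH 8.5 potassium phosphate buffer with 1 M NaCl, glycerol, HECAMEG and 10 mM imidazole, 25 °C. Sesquiterpene in DMSO (≤2% final) titrated in. Intrinsic fluorescence read at 300–350 nm emission (288 nm excitation), corrected for inner-filter and dilution. Quenching at 50 µM was read graphically from the curve.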

Assay [4] relates to Leishmania tropica. The assay is described as follows: The compound was tested for growth inhibition against DNM-R150 (Leishmania tropica) parasites, at a concentration of 15 uM. Type of assay: functional. In short, it runs like this:
(§2)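 Multidrug-resistant L. tropica DNM-R150 line, kept under continuous 150 µM daunomycin and overexpressing a Pgp-like transporter. Parasites were grown at 28 °C in modified RPMI 1640 with 20% heat-inactivated fetal bovine serum and tested for growth sensitivity to the sesquiterpene.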

The test system of assay [5] is Leishmania tropica. The assay is described as follows: The compound was tested for growth inhibition against DNM-R150 (Leishmania tropica) parasites, at a concentration of 30 uM. The assay is classed as functional. The method, boiled down:
as §2

Assay [6] relates to Leishmania tropica. Description: The compound was tested for growth inhibition against Wild type parasites, at a concentration of 15 uM. The assay is classed as functional. The method, boiled down: as §1
The subject of assay [7] is Leishmania tropica. The assay is described as follows: The compound was tested for growth inhibition against Wild type parasites, at a concentration of 30 uM. The assay is classed as functional. The method, boiled down:
as §1

In assay [8] the test system is Leishmania tropica. Description: The compound was tested for growth inhibition against DNM-R150 (Leishmania tropica) parasites, at a concentration of 30 uM. The assay is classed as functional. In short, it runs like this:
as §2

Assay [9] relates to Leishmania tropica. Description: The compound was tested for growth inhibition against DNM-R150 (Leishmania tropica) parasites, at a concentration of 15 uM. Type of assay: functional. The method, boiled down: as §2

For the molecule `CCC(C)C(=O)OC[C@@]12[C@@H](OC(C)=O)CC[C@](C)(O)[C@]13OC(C)(C)[C@H]([C@@H](OC(=O)c1cccnc1)[C@@H]2OC(=O)c1ccccc1)[C@H]3OC(C)=O` (some centres undefined), the Growth inhibition in the assay with Leishmania tropica [1] was 6.9%; in the assay with Leishmania tropica [2], 13.8%; in the assay on Leishmania tropica [4], 92.9%; in the assay with Leishmania tropica [5] it was 96.1%. Also, the Quenching in assay [3] is 34.3%.
As to `CCC(C)C(=O)OC[C@]12[C@H](OC(=O)c3ccccc3)[C@@H](OC(C)=O)[C@@H]3[C@@H](O)[C@]1(OC3(C)C)[C@@](C)(O)C[C@H](OC(=O)c1cccnc1)[C@@H]2O` (some centres undefined), the Growth inhibition is listed as 9.3% with Leishmania tropica [1], 8.4% in the assay on Leishmania tropica [2], 20.8% in the assay on Leishmania tropica [4] and 88.3% in the assay with Leishmania tropica [5]. The Quenching in [3] came to 31.1%.
As for `CCC(C)C(=O)OC[C@]12[C@H](OC(=O)c3ccccc3)[C@@H](OC(C)=O)[C@@H]3[C@@H](OC(C)=O)[C@]1(OC3(C)C)[C@@](C)(O)C[C@H](O)[C@@H]2OC(=O)c1ccccc1` (some centres undefined), the Growth inhibition with Leishmania tropica [1] is given as 25.5%; with Leishmania tropica [2], 62.9%; in the assay with Leishmania tropica [4] it was 77.8%; with Leishmania tropica [5], 95.4%.
Consider `CC(=O)OC[C@@]12[C@@H](OC(C)=O)CC[C@](C)(O)[C@]13OC(C)(C)[C@H]([C@H](OC(C)=O)[C@H]2OC(=O)c1ccccc1)[C@H]3OC(C)=O`, for which the Quenching in assay [3] was 27%. The Growth inhibition in the assay on Leishmania tropica [6] turned out to be 13.5%; in the assay with Leishmania tropica [7], 16.9%; in the assay on Leishmania tropica [8], 49.8%; in the assay with Leishmania tropica [9] it was 16.3%.
Regarding `CCC(C)C(=O)OC[C@]12[C@H](OC(=O)c3ccccc3)[C@@H](OC(C)=O)[C@@H]3[C@@H](OC(C)=O)[C@]1(OC3(C)C)[C@@](C)(O)C[C@H](OC(C)=O)[C@@H]2OC(C)=O` (some centres undefined), in [3], the Quenching was 22.8%. Also, the Growth inhibition worked out at 4.9% with Leishmania tropica [6], 9.5% in the assay on Leishmania tropica [7], 86.1% in the assay on Leishmania tropica [8] and 40.9% with Leishmania tropica [9].
For `CCC(C)C(=O)OC[C@]12[C@H](OC(=O)c3ccccc3)[C@@H](OC(C)=O)[C@@H]3[C@@H](O)[C@]1(OC3(C)C)[C@@](C)(O)C[C@H](O)[C@@H]2OC(=O)c1ccccc1` (some centres undefined), the Growth inhibition with Leishmania tropica [1] is reported as 9.8%; in the assay on Leishmania tropica [2], 30%; in the assay on Leishmania tropica [4], 90.5%; in the assay on Leishmania tropica [5] it was 96%. The molecule also showed a Quenching in assay [3] of 31.4%.
Molecule `CCC(C)C(=O)OC[C@]12[C@@H](OC(=O)c3ccccc3)[C@H](OC(=O)c3cccnc3)[C@@H]3[C@@H](OC(C)=O)[C@]1(OC3(C)C)[C@@](C)(O)C[C@H](OC(C)=O)[C@@H]2OC(C)=O` (some centres undefined) came in with a Quenching in assay [3] of 31.8%. For the same molecule, the Growth inhibition is given as 7.5% with Leishmania tropica [6], 6.2% with Leishmania tropica [7], 82.5% in the assay with Leishmania tropica [8] and 32.3% with Leishmania tropica [9].
In assay [3], `CCC(C)C(=O)OC[C@]12[C@H](OC(=O)c3ccccc3)[C@@H](OC(C)=O)[C@@H]3[C@@H](O)[C@]1(OC3(C)C)[C@@](C)(O)C[C@H](OC(C)=O)[C@@H]2OC(C)=O` (some centres undefined) had a Quenching of 30.8%. Moreover, the Growth inhibition in the assay on Leishmania tropica [6] amounted to 7.5%; in the assay on Leishmania tropica [7] it was 11.1%; in the assay on Leishmania tropica [8], 91.7%; with Leishmania tropica [9], 26.8%.
As to `CCC(C)C(=O)OC[C@]12[C@H](OC(=O)c3ccccc3)[C@@H](OC(=O)C(C)CC)[C@@H]3[C@@H](O)[C@]1(OC3(C)C)[C@@](C)(O)C[C@H](O)[C@@H]2OC(C)=O` (some centres undefined), the Growth inhibition in the assay with Leishmania tropica [1] worked out at 5.3%; in the assay with Leishmania tropica [2], 4%; in the assay on Leishmania tropica [4], 83.1%; in the assay with Leishmania tropica [5], 92.6%. Further, in assay [3], the Quenching amounted to 27.5%.
